What was measured:
PLCG2 SH2 domains = target: T1, PLCG2 SH2 domains (Homo sapiens, UniProt P16885); experiment: FP saturation binding, construct not stated; conditions: result in words
T1 sequence (P16885 532-735 limits assumed): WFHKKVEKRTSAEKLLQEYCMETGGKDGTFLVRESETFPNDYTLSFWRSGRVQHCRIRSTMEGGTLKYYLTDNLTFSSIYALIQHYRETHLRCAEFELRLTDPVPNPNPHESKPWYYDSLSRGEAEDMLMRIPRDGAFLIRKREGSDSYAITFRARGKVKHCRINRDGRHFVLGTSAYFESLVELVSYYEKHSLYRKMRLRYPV
Outline: (§1)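 Multi-SH2 genes were used as tandem proteins that kept the linker residues. Automated high-throughput FP saturation binding was run against 178 synthetic phosphopeptides from RTK, GAB1 and androgen receptor tyrosine sites. Millipolarization readings were fitted to P_obs = Pmax·[Protein]/(K_D+[Protein]) by least squares regression to give K_D.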

PLCG1 SH2 domains = target: T2, PLCG1 SH2 domains (Homo sapiens, UniProt P19174); experiment: FP saturation binding, construct not stated; conditions: result in words
T2 sequence (P19174 550-756 limits assumed): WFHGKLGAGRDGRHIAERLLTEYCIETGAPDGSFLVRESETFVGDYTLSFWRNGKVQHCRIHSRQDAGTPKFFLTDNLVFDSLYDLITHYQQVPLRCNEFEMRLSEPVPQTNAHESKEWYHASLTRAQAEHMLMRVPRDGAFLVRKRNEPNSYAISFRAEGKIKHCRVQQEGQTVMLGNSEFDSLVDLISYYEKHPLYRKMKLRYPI
Outline: as §1

PIK3R3 SH2 domains = experiment: FP saturation binding, construct not stated; parameters: species or system human; conditions: result in words
Outline: as §1

PIK3R1 SH2 domains = PIK3R1 SH2 domains (Homo sapiens, UniProt P27986); experiment: FP saturation binding, construct not stated; conditions: result in words
Outline: as §1

RASA1 SH2 domains = target: T3, RASA1 SH2 domains (Homo sapiens, UniProt P20936); experiment: FP saturation binding, construct not stated; conditions: result in words
T3 sequence (P20936 181-441 limits assumed): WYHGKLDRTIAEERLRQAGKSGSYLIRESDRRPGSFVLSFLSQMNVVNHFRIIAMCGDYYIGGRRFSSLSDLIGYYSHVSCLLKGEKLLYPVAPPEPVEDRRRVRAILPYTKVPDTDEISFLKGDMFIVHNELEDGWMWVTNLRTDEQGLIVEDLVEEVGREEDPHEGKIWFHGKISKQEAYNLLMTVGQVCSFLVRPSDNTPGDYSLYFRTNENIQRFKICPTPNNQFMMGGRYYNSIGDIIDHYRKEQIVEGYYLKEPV
Outline: as §1

CRK SH2 domain = CRK SH2 domain (Homo sapiens, UniProt P46108); experiment: FP saturation binding; conditions: result in words
Outline: as §1

[1] = test system: tensin family SH2 domains; experiment: FP saturation binding, domain family; parameters: species or system human; conditions: result in words
Outline: as §1

[2] = test system: PIK3R-derived SH2 domains; experiment: FP saturation binding, domain family; parameters: species or system human; conditions: for recruitment of PIK3R (PI3KR) SH2 domains: FP, result in words
Outline: as §1

[3] = test system: c-Src family kinase SH2 domains; experiment: FP saturation binding, domain family; parameters: species or system human; conditions: result in words
Outline: as §1

CRKL SH2 domain = CRKL SH2 domain (Homo sapiens, UniProt P46109); experiment: FP saturation binding; conditions: result in words
Outline: as §1

Shp2/PTPN11 SH2 domain = target: T4, Shp2/PTPN11 SH2 domain (Homo sapiens, UniProt Q06124); experiment: FP saturation binding, construct not stated; conditions: result in words
T4 sequence (Q06124 2-593): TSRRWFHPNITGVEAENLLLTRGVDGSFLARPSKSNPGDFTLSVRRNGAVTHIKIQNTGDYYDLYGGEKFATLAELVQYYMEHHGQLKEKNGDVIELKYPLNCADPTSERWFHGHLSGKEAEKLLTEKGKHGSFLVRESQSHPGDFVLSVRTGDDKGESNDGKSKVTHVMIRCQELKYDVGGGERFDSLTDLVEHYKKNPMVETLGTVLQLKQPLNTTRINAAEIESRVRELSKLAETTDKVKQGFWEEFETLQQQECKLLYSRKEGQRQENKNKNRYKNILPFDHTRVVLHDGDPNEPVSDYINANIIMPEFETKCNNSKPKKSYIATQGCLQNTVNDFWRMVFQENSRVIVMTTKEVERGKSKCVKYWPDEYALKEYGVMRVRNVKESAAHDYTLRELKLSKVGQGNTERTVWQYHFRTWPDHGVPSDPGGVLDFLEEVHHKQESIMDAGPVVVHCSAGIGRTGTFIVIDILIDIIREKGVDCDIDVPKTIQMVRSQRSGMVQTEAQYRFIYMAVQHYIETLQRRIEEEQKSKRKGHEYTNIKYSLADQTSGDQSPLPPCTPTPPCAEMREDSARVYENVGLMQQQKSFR
Outline: as §1

SH2D1B SH2 domain = target: T5, SH2D1B SH2 domain (Homo sapiens, UniProt O14796); experiment: FP saturation binding; conditions: result in words
T5 sequence (O14796 5-101 limits assumed): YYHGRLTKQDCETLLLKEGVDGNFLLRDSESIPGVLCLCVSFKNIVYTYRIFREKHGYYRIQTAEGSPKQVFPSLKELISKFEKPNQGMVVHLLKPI
Outline: as §1

[4] = target: T6, SHC1 PTB domain (SHC1.PTB) (Homo sapiens, UniProt P29353); experiment: FP saturation binding; conditions: result in words
T6 sequence (P29353 156-339 limits assumed): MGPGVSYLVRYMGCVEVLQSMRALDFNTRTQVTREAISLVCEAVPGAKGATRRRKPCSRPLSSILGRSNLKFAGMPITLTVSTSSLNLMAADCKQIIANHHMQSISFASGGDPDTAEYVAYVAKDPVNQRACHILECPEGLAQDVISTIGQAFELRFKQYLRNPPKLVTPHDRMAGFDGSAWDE
Outline: as §1

SHC1 SH2 domain = target: T7, SHC1 SH2 domain (Homo sapiens, UniProt P29353); experiment: FP saturation binding; conditions: result in words
T7 sequence (P29353 488-579 limits assumed): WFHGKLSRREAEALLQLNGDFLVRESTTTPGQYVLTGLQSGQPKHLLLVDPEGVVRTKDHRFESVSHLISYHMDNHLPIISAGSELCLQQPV
Outline: (§2)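 Tandem SH2 proteins were kept with their linkers. Synthetic phosphotyrosine peptides were run in automated high-throughput FP saturation binding. Millipolarization was fitted to Pobs = Pmax·[Protein]/(KD+[Protein]) by least squares to give KD per protein/peptide pair.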

GRB2 SH2 domain = GRB2 SH2 domain (Homo sapiens, UniProt P62993); experiment: FP saturation binding; conditions: result in words
Outline: as §2

GRAP2 SH2 domain = GRAP2 SH2 domain (Homo sapiens, UniProt O75791); experiment: FP saturation binding; conditions: result in words
Outline: as §2

SH2D1A SH2 domain = SH2D1A SH2 domain (Homo sapiens, UniProt O60880); experiment: FP saturation binding; conditions: result in words
Outline: as §1

CRK SH2 domain, sequence (P46108 13-118 limits assumed): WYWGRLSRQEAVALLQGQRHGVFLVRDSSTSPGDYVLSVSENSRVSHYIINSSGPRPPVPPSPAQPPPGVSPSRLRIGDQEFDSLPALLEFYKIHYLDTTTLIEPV
PIK3R1 SH2 domains, sequence (P27986 2-724): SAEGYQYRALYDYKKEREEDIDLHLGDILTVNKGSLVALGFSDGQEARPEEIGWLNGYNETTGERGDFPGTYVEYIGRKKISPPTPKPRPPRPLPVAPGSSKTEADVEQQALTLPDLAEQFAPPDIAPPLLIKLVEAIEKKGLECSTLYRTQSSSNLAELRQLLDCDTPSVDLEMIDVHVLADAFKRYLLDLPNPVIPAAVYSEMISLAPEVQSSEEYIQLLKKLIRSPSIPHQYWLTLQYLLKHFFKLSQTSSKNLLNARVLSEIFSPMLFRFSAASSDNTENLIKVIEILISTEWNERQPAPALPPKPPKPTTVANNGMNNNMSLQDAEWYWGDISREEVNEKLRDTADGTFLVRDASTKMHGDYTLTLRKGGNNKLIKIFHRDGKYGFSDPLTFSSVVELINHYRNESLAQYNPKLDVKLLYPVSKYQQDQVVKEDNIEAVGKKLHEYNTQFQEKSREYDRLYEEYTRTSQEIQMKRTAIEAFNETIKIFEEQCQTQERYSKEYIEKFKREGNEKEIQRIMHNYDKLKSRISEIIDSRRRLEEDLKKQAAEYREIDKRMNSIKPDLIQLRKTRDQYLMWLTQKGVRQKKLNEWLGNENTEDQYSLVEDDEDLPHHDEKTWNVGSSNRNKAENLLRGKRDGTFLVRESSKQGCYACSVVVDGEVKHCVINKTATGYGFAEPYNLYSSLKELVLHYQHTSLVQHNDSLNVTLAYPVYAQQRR
CRKL SH2 domain, sequence (P46109 14-102 limits assumed): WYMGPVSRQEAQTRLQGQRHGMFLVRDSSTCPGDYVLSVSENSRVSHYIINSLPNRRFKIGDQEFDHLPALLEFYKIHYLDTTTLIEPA
GRB2 SH2 domain, sequence (P62993 60-152 limits assumed): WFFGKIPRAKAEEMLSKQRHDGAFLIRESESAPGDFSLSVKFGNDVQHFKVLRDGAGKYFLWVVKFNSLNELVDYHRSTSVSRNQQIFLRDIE
SH2D1A SH2 domain, sequence (O60880 6-104 limits assumed): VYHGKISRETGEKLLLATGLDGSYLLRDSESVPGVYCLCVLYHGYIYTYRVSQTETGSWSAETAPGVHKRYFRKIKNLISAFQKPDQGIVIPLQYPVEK
GRAP2 SH2 domain, sequence (O75791 58-149 limits assumed): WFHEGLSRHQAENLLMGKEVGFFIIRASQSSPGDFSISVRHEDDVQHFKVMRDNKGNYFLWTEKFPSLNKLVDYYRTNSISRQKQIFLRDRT

VKPIXFHTQ [AR Tyr(P)-915]
recruitment of PLCG2 SH2 domains (PLCG2 SH2 domains): recruitment sites
recruitment of PLCG1 SH2 domains (PLCG1 SH2 domains): recruitment sites

LDENXVPMNPNSd [GAB1 Tyr(P)-447]
recruitment of PIK3R3 (PIK3R3 SH2 domains): high affinity
recruitment of PIK3R1 (PIK3R1 SH2 domains): confirmed

LPIDXYFPPQKTd [AR Tyr(P)-551]
recruitment of PLCG2 SH2 domains (PLCG2 SH2 domains): recruitment sites
recruitment of PLCG1 SH2 domains (PLCG1 SH2 domains): recruitment sites

VSISXDIPPTPGd [GAB1 Tyr(P)-307]
recruitment of RASA1 SH2 domains (RASA1 SH2 domains): confirmed
recruitment of CRK SH2 domain (CRK SH2 domain): no CRK SH2 domain interactions
recruitment of PLCG1 SH2 domains (PLCG1 SH2 domains): confirmed

DVWSXGIFLWELd [c-Kit Tyr(P)-855]
recruitment of CRK SH2 domain (CRK SH2 domain): recruited
recruitment of tensin family SH2 domains [1]: recruited

PIDYXFPPQKTCd [AR Tyr(P)-553]
recruitment of PIK3R (PI3KR) SH2 domains [2]: relatively high affinity
recruitment of PLCG2 SH2 domains (PLCG2 SH2 domains): recruitment sites
recruitment of PLCG1 SH2 domains (PLCG1 SH2 domains): recruitment sites

VITEXCCYGDLLd [c-Kit Tyr(P)-672]
recruitment of c-Src family kinase SH2 domains [3]: recruited
recruitment of CRK SH2 domain (CRK SH2 domain): recruited

NNYVXIDPTQLPd [c-Kit Tyr(P)-570]
recruitment of c-Src family kinase SH2 domains [3]: recruited

SQDCXDIPRAFPd [GAB1 Tyr(P)-406]
recruitment of CRKL SH2 domain (CRKL SH2 domain): CRKL SH2 domain interactions
recruitment of CRK SH2 domain (CRK SH2 domain): no CRK SH2 domain interactions
recruitment of PLCG1 SH2 domains (PLCG1 SH2 domains): confirmed

DSSLXNLPRSYSd [GAB1 Tyr(P)-259]
recruitment of CRKL SH2 domain (CRKL SH2 domain): CRKL SH2 domain interactions
recruitment of CRK SH2 domain (CRK SH2 domain): no CRK SH2 domain interactions

DITVXLLQGRRLd [c-Met Tyr(P)-1295]
recruitment of Shp2/PTPN11 SH2 domain (Shp2/PTPN11 SH2 domain): recruit

PAEMXDIMKTCWd [c-Kit Tyr(P)-900]
recruitment of c-Src family kinase SH2 domains [3]: recruited

IGEHXVHVNATYd [c-Met Tyr(P)-1349]
recruitment of SH2D1B SH2 domain (SH2D1B SH2 domain): moderate affinity
recruitment of PLCG1 SH2 domains (PLCG1 SH2 domains): moderate affinity

FENSXIFDINTId [GAB1 Tyr(P)-83]
interaction with SHC1 PTB domain [4]: interactions were observed
interaction with SHC1 SH2 domain (SHC1 SH2 domain): interactions were identified

STNEXMDMKPGVd [c-Kit Tyr(P)-721]
midpoint dissociation constants ([2]; FP saturation binding, all PIK3R SH2 domains, in words): sub-micromolar
recruitment of PIK3R (PI3KR) SH2 domains [2]: highest affinity

KLKRXAWKRRWFd [GAB1 Tyr(P)-24]
recruitment of CRK SH2 domain (CRK SH2 domain): CRK SH2 domain recruitment
interaction with SHC1 PTB domain [4]: interactions were observed

EYCCXGDLLNFLd [c-Kit Tyr(P)-675]
recruitment of c-Src family kinase SH2 domains [3]: recruited
recruitment of CRK SH2 domain (CRK SH2 domain): recruited

LPPPXQLINVPPd [GAB1 Tyr(P)-162]
interaction with SHC1 SH2 domain (SHC1 SH2 domain): unable to detect

TDSSXCIPTAGMd [GAB1 Tyr(P)-373]
recruitment of CRK SH2 domain (CRK SH2 domain): no CRK SH2 domain interactions
interaction with SHC1 SH2 domain (SHC1 SH2 domain): interactions were identified
recruitment of PLCG1 SH2 domains (PLCG1 SH2 domains): confirmed

PGNTXQIPRTFPd [GAB1 Tyr(P)-317]
recruitment of RASA1 SH2 domains (RASA1 SH2 domains): confirmed

DRIFXLVADSEEd [GAB1 Tyr(P)-95]
recruitment of CRK SH2 domain (CRK SH2 domain): CRK SH2 domain recruitment
interaction with SHC1 SH2 domain (SHC1 SH2 domain): interactions were identified

QEANXVPMTPGTd [GAB1 Tyr(P)-472]
recruitment of PIK3R3 (PIK3R3 SH2 domains): high affinity
recruitment of PIK3R1 (PIK3R1 SH2 domains): confirmed

EAALXKNLLHSKd [c-Kit Tyr(P)-703]
recruitment of GRB2 SH2 domain (GRB2 SH2 domain): detectably recruited
recruitment of GRAP2 SH2 domain (GRAP2 SH2 domain): detectably recruited

SEENXVPMNPNLd [GAB1 Tyr(P)-627]
recruitment of PIK3R3 (PIK3R3 SH2 domains): high affinity
recruitment of PIK3R1 (PIK3R1 SH2 domains): confirmed
interaction with SHC1 SH2 domain (SHC1 SH2 domain): interactions were identified

LQPEXCPDPLYEd [c-Met Tyr(P)-1307]
recruitment of PIK3R (PI3KR) SH2 domains [2]: moderate recruitment
recruitment of Shp2/PTPN11 SH2 domain (Shp2/PTPN11 SH2 domain): recruit

ERVDXVVVDQQKd [GAB1 Tyr(P)-689]
recruitment of PIK3R (PI3KR) SH2 domains [2]: able to recruit
recruitment of c-Src family kinase SH2 domains [3]: able to recruit
recruitment of SH2D1B SH2 domain (SH2D1B SH2 domain): able to recruit
recruitment of Shp2/PTPN11 SH2 domain (Shp2/PTPN11 SH2 domain): unable to recruit
interaction with SHC1 SH2 domain (SHC1 SH2 domain): interactions were identified
recruitment of PLCG1 SH2 domains (PLCG1 SH2 domains): able to recruit

CVAPXPSLLSSEd [c-Met Tyr(P)-1365]
recruitment of RASA1 SH2 domains (RASA1 SH2 domains): interactions
recruitment of c-Src family kinase SH2 domains [3]: interactions
recruitment of SH2D1B SH2 domain (SH2D1B SH2 domain): interactions
recruitment of Shp2/PTPN11 SH2 domain (Shp2/PTPN11 SH2 domain): recruit
recruitment of tensin family SH2 domains [1]: interactions
recruitment of SH2D1A SH2 domain (SH2D1A SH2 domain): interactions
recruitment of PLCG1 SH2 domains (PLCG1 SH2 domains): interactions

QQMIXDSPPSRAd [GAB1 Tyr(P)-242]
recruitment of CRK SH2 domain (CRK SH2 domain): no CRK SH2 domain interactions

DPQDXLLLINCQd [GAB1 Tyr(P)-183]
interaction with SHC1 PTB domain [4]: interactions were observed
interaction with SHC1 SH2 domain (SHC1 SH2 domain): interactions were identified

— PMC4083110 (Molecular & Cellular Proteomics : MCP, 2014)
